Tested on: SNU-387
Assay: Cytotoxicity against human SNU387 cells after 48 hrs by MTT assay
Format: functional, cell-based
Conditions: SNU-387, 48 h
Procedure, shortened: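 SNU387 hepatoma cells (Shanghai Cell Bank) grown in RPMI1640 with 10% FBS, seeded in 96-well plates and exposed to test compounds at various concentrations for 48 h. Viability read by MTT, absorbance at 570 nm. IC50 calculated from concentration-response; samples assayed in triplicate, paclitaxel as positive control.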

Structure (SMILES): CCCCCCCC/C=C\CCCCCCCC(=O)OCC1=C[C@H]2[C@@H]3C(C)(C)[C@]3(OC(C)=O)[C@H](O)[C@@H](C)[C@]2(O)[C@@H]2C=C(C)C(=O)[C@@H]2C1
- IC50: 6.6 µM

Structure (SMILES): C/C=C(\C)C(=O)O[C@@H]1[C@@H](C)[C@]2(O)[C@@H]3C=C(C)C(=O)[C@@H]3CC(CO)=C[C@H]2[C@@H]2C(C)(C)[C@]12OC(=O)CCCCCCCCC
- IC50: > 10 µM

Structure (SMILES): CCCCCCCCCCCCCCCC(=O)O[C@@H]1[C@@H](C)[C@@]2(O)[C@@H](C=C(CO)C[C@]3(O)C(=O)C(C)=C[C@@H]23)[C@@H]2C(C)(C)[C@]12OC(C)=O
- IC50: > 10 µM

Structure (SMILES): CCCCC/C=C\C/C=C\CCCCCCCC(=O)OCC1=C[C@H]2[C@@H]3C(C)(C)[C@]3(OC(C)=O)[C@H](O)[C@@H](C)[C@]2(O)[C@@H]2C=C(C)C(=O)[C@@H]2C1
- IC50: 8.1 µM

Structure (SMILES): CCC(C)C(=O)O[C@@H]1[C@@H](C)[C@@]2(O)[C@@H](C=C(CO)C[C@]3(O)C(=O)C(C)=C[C@@H]23)[C@@H]2C(C)(C)[C@]12OC(=O)C(C)C (stereo not given in full)
- IC50: > 10 µM

Structure (SMILES): C/C=C(\C)C(=O)O[C@@H]1[C@@H](C)[C@]2(O)[C@@H]3C=C(C)C(=O)[C@@H]3CC(CO)=C[C@H]2[C@@H]2C(C)(C)[C@]12OC(C)=O
- IC50: > 10 µM

Structure (SMILES): C/C=C(\C)C(=O)O[C@@H]1[C@@H](C)[C@@]2(O)[C@@H](C=C(CO)C[C@]3(O)C(=O)C(C)=C[C@@H]23)[C@@H]2C(C)(C)[C@]12OC(=O)C(C)CC (stereo not given in full)
- IC50: 8.7 µM

Structure (SMILES): CCCCCCCC/C=C\CCCCCCCC(=O)OCC1=C[C@H]2[C@@H]3C(C)(C)[C@]3(OC(C)=O)[C@H](O)[C@@H](C)[C@]2(O)[C@@H]2C=C(C)C(=O)[C@@]2(O)C1
- IC50: 1.2 µM

Structure (SMILES): C/C=C(\C)C(=O)O[C@@H]1[C@@H](C)[C@@]2(O)[C@@H](C=C(CO)C[C@]3(O)C(=O)C(C)=C[C@@H]23)[C@@H]2C(C)(C)[C@]12OC(=O)C(C)C
- IC50: > 10 µM

Structure (SMILES): C/C=C(\C)C(=O)O[C@@H]1[C@@H](C)[C@]2(O)[C@@H]3C=C(C)C(=O)[C@@H]3CC(CO)=C[C@H]2[C@@H]2C(C)(C)[C@]12OC(=O)C(C)C
- IC50: > 10 µM

Structure (SMILES): CCCCCCCCCC(=O)O[C@@]12[C@H](OC(C)=O)[C@@H](C)[C@@]3(O)[C@@H](C=C(CO)C[C@]4(O)C(=O)C(C)=C[C@@H]34)[C@@H]1C2(C)C
- IC50: > 10 µM

Structure (SMILES): CCCCCCCCCCCC(=O)O[C@@]12[C@H](OC(=O)C(C)CC)[C@@H](C)[C@@]3(O)[C@@H](C=C(CO)C[C@]4(O)C(=O)C(C)=C[C@@H]34)[C@@H]1C2(C)C (stereo not given in full)
- IC50: > 10 µM

Structure (SMILES): C/C=C(\C)C(=O)O[C@@H]1[C@@H](C)[C@]2(O)[C@@H]3C=C(C)C(=O)[C@@H]3CC(CO)=C[C@H]2[C@@H]2C(C)(C)[C@]12OC(=O)Cc1ccccc1
- IC50: > 10 µM

Structure (SMILES): CC(=O)O[C@H]1C(=O)[C@@]2(C)[C@H]([C@H](OC(=O)c3ccccc3)[C@]3(O)C[C@H](OC(=O)[C@H](O)[C@@H](NC(=O)c4ccccc4)c4ccccc4)C(C)=C1C3(C)C)[C@]1(OC(C)=O)CO[C@@H]1C[C@@H]2O [PACLITAXEL]
- IC50: 0.27 µM

Structure (SMILES): C/C=C(\C)C(=O)O[C@@H]1[C@@H](C)[C@@]2(O)[C@@H](C=C(CO)C[C@]3(O)C(=O)C(C)=C[C@@H]23)[C@@H]2C(C)(C)[C@]12OC(=O)CC
- IC50: > 10.2 µM

Structure (SMILES): C/C=C(\C)C(=O)O[C@@]12[C@H](OC(=O)C(C)CC)[C@@H](C)[C@@]3(O)[C@@H](C=C(CO)C[C@]4(O)C(=O)C(C)=C[C@@H]34)[C@@H]1C2(C)C (stereo not given in full)
- IC50: > 10 µM

Structure (SMILES): CCCCC/C=C\C/C=C\CCCCCCCC(=O)OCC1=C[C@H]2[C@@H]3C(C)(C)[C@]3(OC(C)=O)[C@H](O)[C@@H](C)[C@]2(O)[C@@H]2C=C(C)C(=O)[C@@]2(O)C1
- IC50: 3.4 µM

Structure (SMILES): C/C=C(\C)C(=O)O[C@@H]1[C@@H](C)[C@]2(O)[C@@H]3C=C(C)C(=O)[C@@H]3CC(CO)=C[C@H]2[C@@H]2C(C)(C)[C@]12OC(=O)C(C)CC (stereo not given in full)
- IC50: > 10 µM

Structure (SMILES): CCCCCCCCCCCC(=O)O[C@@]12[C@H](OC(C)=O)[C@@H](C)[C@@]3(O)[C@@H](C=C(CO)C[C@]4(O)C(=O)C(C)=C[C@@H]34)[C@@H]1C2(C)C
- IC50: > 10 µM

Structure (SMILES): CCCCCCCCCCCCCC(=O)O[C@@H]1[C@@H](C)[C@@]2(O)[C@@H](C=C(CO)C[C@]3(O)C(=O)C(C)=C[C@@H]23)[C@@H]2C(C)(C)[C@]12OC(C)=O [PHORBOL MYRISTATE ACETATE]
- IC50: > 10 µM

— ChEMBL document CHEMBL2375233, “Cytotoxic phorbol esters of Croton tiglium” (J Nat Prod, 2013)
